Compound activity (PubChem)
MrgX1 antagonist: antagonists of human MrgX1 receptor, primary screen, HEK293 cells, Fluo-4 calcium flux; Mas-related G-protein coupled receptor member X1 (Homo sapiens), Q96LB2; BAM8-22 antagonism; stronger effect = lower value; B-score at 10 µM; 310,000 compounds, 1.3% hits;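 active = calcium-response B-score plate-corrected more than 3 library SD below zero, starting fluorescence within 5 deviations, no agonist response on first addition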;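 also: peak minus trough fluorescence over baseline after final BAM8-22 challenge near maximal dose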
Target sequence (Q96LB2 whole entry, looked up): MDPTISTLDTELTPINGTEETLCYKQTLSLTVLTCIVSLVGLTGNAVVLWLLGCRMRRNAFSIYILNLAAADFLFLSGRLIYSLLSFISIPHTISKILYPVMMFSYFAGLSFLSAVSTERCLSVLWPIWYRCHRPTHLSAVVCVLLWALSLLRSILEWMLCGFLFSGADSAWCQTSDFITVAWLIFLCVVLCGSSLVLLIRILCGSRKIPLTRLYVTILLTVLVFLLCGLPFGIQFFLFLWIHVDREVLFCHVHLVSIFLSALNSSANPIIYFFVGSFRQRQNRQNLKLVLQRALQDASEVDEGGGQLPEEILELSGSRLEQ
RGS4 block: RGS4 inhibitors, primary screen, cell-based, HEK293 M3R inducible RGS4, calcium flux | 310,000 compounds, 0.45% hits | B-score at 10 µM | Regulator of G-protein signaling 4 (Homo sapiens), P49798 | AID 463165, 2010 | Fluo-4 calcium flux; stronger effect = higher value; triggered by carbachol at its EC20;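 active = B-score, a plate-corrected calcium signal, over three deviations above library mean, with baseline fluorescence within five deviations of library mean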;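 also: RGS4 expression induced by doxycycline in cells with stable M3 receptor; B-score is computed from the integrated fluorescence ratio over baseline after carbachol; higher B-score means a larger calcium signal and so more RGS4 inhibition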
Target sequence (P49798 whole entry, looked up): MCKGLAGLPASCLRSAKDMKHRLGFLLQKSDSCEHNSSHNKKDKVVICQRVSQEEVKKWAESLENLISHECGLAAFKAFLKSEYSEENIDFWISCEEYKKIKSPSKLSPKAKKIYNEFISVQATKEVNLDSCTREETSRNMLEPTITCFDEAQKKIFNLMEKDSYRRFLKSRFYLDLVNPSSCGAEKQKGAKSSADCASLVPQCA
RGS4 pot: RGS4 potentiators or activators, primary screen, cell-based, HEK293 M3R inducible RGS4, calcium flux | carbachol calcium flux Fluo4; stronger effect = lower value | B-score at 10 µM | 310,000 compounds, 0.92% hits;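 active = B-score of the integrated calcium signal more than 4 SD below the library mean, with starting fluorescence not abnormally high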;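 also: negative B-score means reduced calcium response which marks RGS4 activation or potentiation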
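Test system: HEK293 cells with stable M3R and inducible RGS4; also added: carbachol at ECmax as muscarinic agonist stimulus; schedule: dye loading 30 min 37 °C, buffer rest 30 min RT; technique: kinetic calcium fluorescence imaging with Fluo4-AM dye, 2 µM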
MrgX1 ag: agonists of human MrgX1 receptor, primary screen, HEK293 cells, Fluo-4 calcium flux. Mas-related G-protein coupled receptor member X1 (Homo sapiens), Q96LB2. Fluo-4 calcium fluorescence, agonist mode; stronger effect = higher value. B-score at 10 µM. 310,000 compounds, 0.44% hits;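 active = calcium response B-score plate-corrected fluorescence ratio at least 3 library SD, with starting fluorescence B-score inside 5 SD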
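Material – MrgX1-expressing HEK293 cells · Input – 15,000 cells seeded per well · Dosing – compound as first of three additions · Times – overnight seeding, then 1 h dark dye loading · Measured by – kinetic Fluo-4 NW fluorescence of intracellular calcium · Read-out – B-scored fluorescence response ratio · Benchmarks – positive and negative control wells on each plate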
MrgX1 PAM: positive allosteric modulators of MrgX1, primary screen, HEK293 cells, Fluo-4 calcium flux. Mas-related G-protein coupled receptor member X1 (Homo sapiens), Q96LB2. FDSS; stronger effect = higher value. B-score at 10 µM. 310,000 compounds, 0.63% hits. AID 588675, 2011;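 active = plate-corrected calcium response at least 3 library SD above typical, normal starting fluorescence, not activating the receptor alone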;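 also: compound read alongside a low EC10 to EC30 dose of BAM8-22 agonist; peak minus trough fluorescence over baseline measured at the second addition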
MrgX1 PAM conf: MrgX1 positive allosteric modulators, duplicate retest, confirmation, HEK293 cells, Fluo-4 calcium flux; shares compounds with MrgX1 PAM; Fluo-4 calcium fluorescence, FDSS; activation (ratio percentage), % at 10 µM; 1,200 compounds, 13% hits;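 active = ratio at least 3 SD above the weak peptide control, stable starting fluorescence, no direct agonism earlier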;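 also: compound followed by low BAM8-22 agonist challenge near EC20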
HEK293 Ca flux: nonspecific calcium signal in parental HEK293, confirmation, counter-screen for MrgX1 antagonist project, parental HEK293 cells, Fluo-4 calcium flux | shares compounds with MrgX1 antagonist | Fluo-4 calcium fluorescence, FDSS | fluorescence ratio F(max-min)/F0 at 10 µM | 4,000 compounds, 2% hits | AID 624111, 2012;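 active = duplicate-averaged calcium fluorescence ratio at least three times the standard deviation of buffer wells, a nonspecific response in parental cells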
HEK293 Ca counter: calcium response in parental HEK293 cells, primary screen, counter-screen for MrgX1 allosteric activator project, cell-based, Fluo-4 calcium flux, duplicate; AID 624114, 2012; Fluo-4 fluorescence ratio; stronger effect = higher value; shares compounds with MrgX1 antagonist; fluorescence ratio F(max-min)/F0 at 10 µM; 4,000 compounds, 0.4% hits;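 active = calcium fluorescence ratio, averaged over duplicates, at least 3 SD of the buffer-well ratio, meaning a nonspecific response in receptor-free cells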;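 also: untransfected parental HEK293 lacking MrgX1 used as counterscreen for MrgX1 allosteric activators; fluorescence change taken during the second addition on a kinetic imager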
HEK293 Ca cntr2: calcium response in parental HEK293 cells, primary screen, counter-screen for MrgX1 agonist project, cell-based, Fluo-4 calcium flux, duplicate, agonist mode; shares compounds with MrgX1 antagonist; Fluo-4 calcium fluorescence (FDSS); stronger effect = higher value; fluorescence ratio F(max-min)/F0 at 10 µM; 4,000 compounds, 8.7% hits; AID 624115, 2012;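 active = calcium fluorescence ratio at least three times the spread of buffer wells, meaning a non-specific response in parental cells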
* marks the source's active call; other numbers are inactive results; i = inactive; nt = not tested or not shown. Only some compounds are listed: those with a hit (about 3.5% of all), similar ones and a draw of the others.

SMILES	MrgX1 antagonist	RGS4 block	RGS4 pot	MrgX1 ag	MrgX1 PAM	MrgX1 PAM conf	HEK293 Ca flux	HEK293 Ca counter	HEK293 Ca cntr2
Cc1ccc(NC2=NC(c3ccccc3)n3c(nc(C)cc3=O)N2)c(C)c1 (stereo unspecified)	i	i	i	i	122*	i	i	i	i
Cc1ccc(S(=O)(=O)NNC(=O)Nc2ccc(C)c(C)c2)c(C)c1	i	i	i	i	i	nt	nt	nt	nt
O=C(Oc1ccnc2cc(Cl)ccc12)N1CCCCCC1	i	i	i	i	15*	i	i	i	i
O=C(O)c1cccc(Nc2nc(Nc3ccccc3)nc(N3CCCC3)n2)c1	i	i	i	i	i	nt	nt	nt	nt
CCn1nc(C)c(CN2CCCC(C(=O)c3cccc(OC(C)C)c3)C2)c1C (stereo unspecified)	i	i	i	i	i	nt	nt	nt	nt
COc1ccc(-c2ccc3oc(-c4ccc(OC)cc4)c(C#CCO)c3c2)cc1	i	i	i	i	i	nt	nt	nt	nt
COc1ccc(Br)c(C(=O)Nc2ccc(F)cc2)c1	i	i	i	i	6.9*	i	i	i	i
CC(NC(=O)C1CSC2(C)CCC(=O)N12)c1ccccc1Cl (stereo unspecified)	i	i	i	i	i	nt	nt	nt	nt
NS(=O)(=O)OCCCc1ccc(C(F)(F)F)cc1	i	i	i	i	i	nt	nt	nt	nt
CCN(c1ccc(OC)cc1)S(=O)(=O)c1nnc(NC(=O)COc2ccc(F)cc2)s1	i	i	i	i	i	nt	nt	nt	nt
COc1ccc(-c2cn3c(C)c(C(=O)N4CCCc5ccccc54)sc3n2)cc1	i	i	i	i	8*	i	i	i	i
CC(C)(C)c1nnc(NS(=O)(=O)c2cc(Cl)ccc2Cl)s1	i	i	i	i	12*	i	i	i	i
O=C(CC1NCCNC1=O)NC1Cc2ccccc2C1 (stereo unspecified)	i	i	i	i	i	nt	nt	nt	nt
Cc1cc(C)n2nnnc2n1	i	i	i	i	i	nt	nt	nt	nt
O=C(N/C(=C\c1ccc(F)cc1)C(=O)N1CCOCC1)c1ccccc1	i	i	i	i	i	nt	nt	nt	nt
O=C(CCC1CCCC1)NCc1cccs1	i	i	i	i	i	nt	nt	nt	nt
O=C(Cc1c(F)cccc1Cl)Nc1nc2ccccc2s1	i	i	i	i	21*	i	i	i	i
Nc1ncn(C2O[C@H](CO)[C@@H](O)[C@H]2O)c(=O)n1 (stereo partly specified)	i	nt	nt	i	i	nt	nt	nt	nt
N=C1/C(=C\c2ccc(OC(=O)c3ccco3)cc2)C(=O)N=C2SC=NN12	nt	i	i	nt	nt	nt	nt	nt	nt
CCCCOc1ccc(C(=O)CCN2CCCCC2)cc1	i	i	i	i	7.1*	i	i	i	i
O=C(Nc1nccs1)c1csc2c1CCCC2	i	i	i	i	12*	i	i	i	i
CC(C)CC(CO)N1CCN(C(=O)c2cccc(C(F)(F)F)c2)CCC1=O (stereo unspecified)	i	i	i	i	10*	i	i	i	i
COc1ccc(-c2csc3nc(-c4cccnc4)nc(Cl)c23)cc1OC	i	i	i	i	6.7*	3.9%*	i	i	i
COC(=O)Cc1[nH]n(-c2nc3ccccc3s2)c(=O)c1C(C)=Nc1ccc(Cl)cc1	i	i	i	i	12*	i	i	i	i
COc1ccccc1-n1c(C)cc(/C=C2/C(=N)N3C(=NC2=O)SN=C3S(C)(=O)=O)c1C	i	i	i	i	21*	i	i	i	i
SMILES	MrgX1 antagonist	RGS4 block	RGS4 pot	MrgX1 ag	MrgX1 PAM	MrgX1 PAM conf	HEK293 Ca flux	HEK293 Ca counter	HEK293 Ca cntr2
CC1CCC(C(C)C)C(OC(=O)COC(=O)c2ccc(N)cc2)C1 (stereo unspecified)	i	i	i	i	i	nt	nt	nt	nt
CC(=O)Nc1ccc(S(=O)(=O)NCc2ccc(C(=O)N3CCOCC3)cc2)cc1	i	i	i	i	7.4*	i	i	i	i
COc1ccc(C2C(C(=O)c3ccco3)=C(O)C(=O)N2c2nnc(C)s2)cc1 (stereo unspecified)	i	i	i	i	i	nt	nt	nt	nt
O=C(c1cnc2n(c1=O)CCS2)N1CCc2ccccc21	i	i	i	i	i	nt	nt	nt	nt
Cc1cccc(/C=C2/Sc3ccc(C(=O)N4CCOCC4)cc3NC2=O)c1	i	i	i	i	23*	i	i	i	i
O=C(COc1ccc2c(c1)OCO2)NC12CC3CC(CC(C3)C1)C2	i	i	i	i	11*	i	i	i	i
COc1ccc(Cl)cc1S(=O)(=O)N1CCN(c2ccc(F)cc2)CC1	i	i	i	i	17*	i	i	i	i
O=C(COC(=O)c1cc(Br)ccc1Cl)NC1CCCC1	i	i	i	i	8*	i	i	i	i
CNC1=C([N+](=O)[O-])CC([N+](=O)[O-])=C(N2CCNCC2)N1C	i	i	i	i	i	nt	nt	nt	nt
CCCCN1CC[C@H]2C=CC[C@@H](C(=O)Nc3ccc(Cl)cc3Cl)[C@H]2C1=O	i	i	i	i	6.9*	i	i	i	i
CC(C)C(c1nnnn1C1CCCCC1)N1CCCc2ccccc21 (stereo unspecified)	i	i	i	i	i	nt	nt	nt	nt
